Laboratory results published in ChEMBL document CHEMBL2046301, “Synthesis and antimycobacterial activity of some phthalimide derivatives” (Bioorg Med Chem, 2012).
In brackets after ≈: the same amount, converted by molar mass.

Key:
[1] = tested on: Mycobacterium tuberculosis; test: Antimycobacterial activity against Mycobacterium tuberculosis H37Ra ATCC 25177 by microbroth dilution method; format: functional
Procedure, shortened: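 M. tuberculosis H37Ra (ATCC 25177) colonies suspended in Middlebrook 7H9 broth to 1.0 McFarland, diluted tenfold, mixed 1:1 with twofold compound dilutions (DMSO stocks; final 256 to 1 µg/mL). Growth was checked by Kinyoun acid-fast smear. MIC = lowest concentration giving complete inhibition.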

L929 = test: Cytotoxicity against mouse L929 cells at 0.1 mM after 24 hrs by MTT assay; format: cell-based; settings: l929, 24 h, 100 µM
Procedure, shortened: (§1)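 L929 mouse fibroblasts seeded at 3 × 10³ cells/well in 100 µl medium; cell-free medium wells as controls. Exposed to compounds at 10^-4 M for 24 h. Viable cells quantified by MTT with absorbance read at 570 nm. Viability given as percent of absorbance of unexposed cells. Each experiment repeated three times.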

[2] = Cytotoxicity against mouse L929 cells at 0.1 mM assessed as cell viability after 24 hrs by MTT assay; format: cell-based; settings: read-out: Activity; procedure, shortened: as §1

Structure (SMILES) | MBC [1] | MIC [1] | Activity (L929) | viability at 24 h, 100 µM [2]
CC(=O)NS(=O)(=O)c1ccc(N2C(=O)c3ccccc3C2=O)cc1 | 256 µg/mL (≈ 743 µM) | 256 µg/mL (≈ 743 µM) | Non-toxic | –
O=C(NS(=O)(=O)c1ccc(N2C(=O)c3ccccc3C2=O)cc1)c1ccccc1 | 256 µg/mL (≈ 630 µM) | 128 µg/mL (≈ 315 µM) | Non-toxic | –
O=C1c2ccccc2C(=O)N1c1ccc(S(=O)(=O)Nc2nccs2)cc1 | 256 µg/mL (≈ 664 µM) | 256 µg/mL (≈ 664 µM) | Non-toxic | –
CC(=O)NS(=O)(=O)c1ccc(N2C(=O)c3c(F)c(F)c(F)c(F)c3C2=O)cc1 | 128 µg/mL (≈ 307 µM) | 64 µg/mL (≈ 154 µM) | Non-toxic | –
O=C(NS(=O)(=O)c1ccc(N2C(=O)c3c(F)c(F)c(F)c(F)c3C2=O)cc1)c1ccccc1 | 128 µg/mL (≈ 268 µM) | 64 µg/mL (≈ 134 µM) | Non-toxic | –
O=C1c2c(F)c(F)c(F)c(F)c2C(=O)N1c1ccc(S(=O)(=O)Nc2ncccn2)cc1 | 64 µg/mL (≈ 141 µM) | 32 µg/mL (≈ 70.7 µM) | Non-toxic | –
Cc1cc(C)nc(NS(=O)(=O)c2ccc(N3C(=O)c4c(F)c(F)c(F)c(F)c4C3=O)cc2)n1 | 128 µg/mL (≈ 266 µM) | 32 µg/mL (≈ 66.6 µM) | Toxic | –
O=C1c2c(F)c(F)c(F)c(F)c2C(=O)N1c1ccc(S(=O)(=O)Nc2nccs2)cc1 | 64 µg/mL (≈ 140 µM) | 64 µg/mL (≈ 140 µM) | Non-toxic | –
Cc1cc(NS(=O)(=O)c2ccc(N3C(=O)c4c(F)c(F)c(F)c(F)c4C3=O)cc2)no1 | 128 µg/mL (≈ 281 µM) | 32 µg/mL (≈ 70.3 µM) | Toxic | < 50%
Cc1ccnc(NS(=O)(=O)c2ccc(N3C(=O)c4c(F)c(F)c(F)c(F)c4C3=O)cc2)n1 | 256 µg/mL (≈ 549 µM) | 128 µg/mL (≈ 274 µM) | – | –
COc1ncnc(NS(=O)(=O)c2ccc(N3C(=O)c4c(F)c(F)c(F)c(F)c4C3=O)cc2)c1OC | 64 µg/mL (≈ 125 µM) | 32 µg/mL (≈ 62.5 µM) | Toxic | < 50%
NNC(=O)c1ccncc1 [ISONIAZID] | – | < 0.2 µg/mL | – | –
Nc1ccc(S(=O)(=O)NC(=O)c2ccccc2)cc1 [SULFABENZAMIDE] | 256 µg/mL (≈ 926 µM) | 32 µg/mL (≈ 116 µM) | – | –
CC(=O)NS(=O)(=O)c1ccc(N)cc1 [SULFACETAMIDE] | 256 µg/mL (≈ 1190 µM) | 64 µg/mL (≈ 299 µM) | – | –
Nc1ccc(S(=O)(=O)Nc2ncccn2)cc1 [SULFADIAZINE] | 128 µg/mL (≈ 511 µM) | 8 µg/mL (≈ 32 µM) | – | –
COc1ncnc(NS(=O)(=O)c2ccc(N)cc2)c1OC [SULFADOXINE] | 256 µg/mL (≈ 825 µM) | 32 µg/mL (≈ 103 µM) | – | –
Cc1ccnc(NS(=O)(=O)c2ccc(N)cc2)n1 [SULFAMERAZINE] | 256 µg/mL (≈ 969 µM) | 32 µg/mL (≈ 121 µM) | – | –
Cc1cc(C)nc(NS(=O)(=O)c2ccc(N)cc2)n1 [SULFAMETHAZINE] | 256 µg/mL (≈ 920 µM) | 32 µg/mL (≈ 115 µM) | – | –
Cc1cc(NS(=O)(=O)c2ccc(N)cc2)no1 [SULFAMETHOXAZOLE] | 256 µg/mL (≈ 1010 µM) | 32 µg/mL (≈ 126 µM) | – | –
Nc1ccc(S(=O)(=O)Nc2nccs2)cc1 [SULFATHIAZOLE] | 16 µg/mL (≈ 62.7 µM) | 4 µg/mL (≈ 15.7 µM) | – | –
O=C1CCC(N2C(=O)c3ccccc3C2=O)C(=O)N1 (stereo not drawn) [THALIDOMIDE] | 256 µg/mL (≈ 991 µM) | 128 µg/mL (≈ 496 µM) | – | –
